Experimental data: ChEMBL document CHEMBL1146274, “Serendipitous discovery of novel imidazolopyrazole scaffold as selective androgen receptor modulators” (2007)

How the values were obtained:
Rattus norvegicus [1] = assay: Androgenic activity in castrated immature Sprague-Dawley rat assessed as ventral prostate weight stimulation at 2 mg/day, po by Hersherberger assay; format: functional, Prostate gland
Procedure, shortened: (§1)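 Castrated immature male rats were given oral doses once daily for 5 days in 20% cyclodextrin vehicle, n = 3 per group. Ventral prostate weight was normalized to the vehicle control. Percent stimulation was scaled with the vehicle group set to 0% and the testosterone-alone group set to 100%.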

Rattus norvegicus [2] = species: Rattus norvegicus; assay: Inhibition of testosterone-enhanced ventral prostate weight in castrated immature Sprague-Dawley rat; format: functional, Prostate gland; design: concentration or dose not given beside the values
Procedure, shortened: (§2)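 This was an antagonist mode in castrated immature male rats. Animals were dosed orally once daily for 5 days at 2 mg/day in 20% cyclodextrin, together with testosterone propionate 0.1 mg/day (about 1.3 mg/kg) subcutaneously in sesame oil, n = 3 per group. Percent inhibition of prostate weight was scaled with the vehicle group set to 100% and the testosterone-alone group set to 0%.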

Rattus norvegicus [3] = assay: Anabolic activity assessed as stimulation of levator ani muscle weight in castrated immature Sprague-Dawley rat at 2 mg/day, po by Hersherberger assay
Rattus norvegicus [4] = assay: Anabolic activity assessed as stimulation of levator ani muscle weight in sc dosed castrated immature Sprague-Dawley rat by Hersherberger assay; format: functional; conditions: in the assay text read “po dosed” for “sc dosed”
Procedure, shortened: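 Castrated immature male rats received testosterone propionate by subcutaneous injection at the nape of the neck, 5 mg/kg in sesame oil. Levator ani weight was measured as percent stimulation, with the vehicle control set to 0% and the testosterone-alone group set to 100%.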

Rattus norvegicus [5] = species: Rattus norvegicus; assay: Androgenic activity in castrated immature Sprague-Dawley rat assessed as ventral prostate weight stimulation at 3 mg/ day by Hersherberger assay; format: functional, Prostate gland; procedure, shortened: as §1
Rattus norvegicus [6] = assay: Inhibition of ventral prostate weight in castrated immature Sprague-Dawley rat at 2 mg/day, po; format: functional, Prostate gland; design: scale not given: the % may be the effect or the level left; procedure, shortened: as §2
Rattus norvegicus [7] = assay: Anabolic activity assessed as stimulation of levator ani muscle weight in castrated immature Sprague-Dawley rat at 5 mg/day, sc by Hersherberger assay; format: functional
Procedure, shortened: (§3)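 Castrated immature male rats; agent given subcutaneously by injection at the nape of the neck in sesame oil. Compounds in the same table were dosed once daily for 5 days with N = 3/group. Tissue weight is expressed as percent stimulation, with the vehicle-treated control set to 0% and the testosterone-alone control set to 100%.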

Rattus norvegicus [8] = assay: Androgenic activity in castrated immature Sprague-Dawley rat assessed as ventral prostate weight stimulation at 5 mg/day, sc by Hersherberger assay; format: functional, Prostate gland; procedure, shortened: as §3

For `CCN/C(=N\c1ccc(C#N)c(C(F)(F)F)c1)C1(C)CC(C(F)(F)F)=NN1` (centres undefined), the Activity (Rattus norvegicus [1]) was less than 10%, the Inhibition (Rattus norvegicus [2]) was 18% and the Activity (Rattus norvegicus [3]) was 50%.
In the case of `CC1(/C(=N/c2ccc(C#N)c(C(F)(F)F)c2)NS(C)(=O)=O)CC(C(F)(F)F)=NN1` (centres undefined), the Activity (Rattus norvegicus [1]) is reported as less than 10%, the Inhibition (Rattus norvegicus [2]) is reported as less than 10% and the Activity (Rattus norvegicus [3]) is reported as less than 10%.
For `C[C@@]12CC(C(F)(F)F)=NN1C(N)=N/C2=N\c1ccc(C#N)c(C(F)(F)F)c1`, the Inhibition (Rattus norvegicus [2]) was less than 10%, the ED50 (Rattus norvegicus [4]) was 0.85 mg/day and the Activity (Rattus norvegicus [5]) was 29%. It also gave an Activity (Rattus norvegicus [3]) of 72%.
Compound `CC12CC(c3c(F)c(F)c(F)c(F)c3F)=NN1C(N)=N/C2=N\c1ccc(C#N)c(C(F)(F)F)c1` (centres undefined) has an Activity (Rattus norvegicus [1]) of less than 10%, an Inhibition (Rattus norvegicus [2]) of less than 10% and an Activity (Rattus norvegicus [3]) of 21%.
Compound `CCN(CC)/C(=N\c1ccc(C#N)c(C(F)(F)F)c1)C1(C)CC(C(F)(F)F)=NN1` (centres undefined) has an Activity (Rattus norvegicus [1]) of 22%, an Inhibition (Rattus norvegicus [2]) of less than 10% and an Activity (Rattus norvegicus [3]) of 32%.
For `CC1(/C(N)=N/c2ccc(C#N)c(C(F)(F)F)c2)CC(C(F)(F)F)=NN1` (centres undefined), the Activity (Rattus norvegicus [1]) was 39%, the Inhibition (Rattus norvegicus [2]) was 20% and the Activity (Rattus norvegicus [3]) was 76%.
`CN/C(=N\c1ccc(C#N)c(C(F)(F)F)c1)C1(C)CC(C(F)(F)F)=NN1` (centres undefined) gave an Activity (Rattus norvegicus [6]) of 15%, an Inhibition (Rattus norvegicus [2]) of 15% and an Activity (Rattus norvegicus [3]) of 17%.
In the case of `CCOC(=O)C1=NN2C(N)=N/C(=N\c3ccc(C#N)c(C(F)(F)F)c3)C2(C)C1` (centres undefined), the Activity (Rattus norvegicus [1]) is reported as less than 10%, the Inhibition (Rattus norvegicus [2]) is reported as less than 10% and the Activity (Rattus norvegicus [3]) is reported as less than 10%.
Compound `CCC12CC(C(F)(F)F)=NN1C(N)=N/C2=N\c1ccc(C#N)c(C(F)(F)F)c1` (centres undefined) has an Activity (Rattus norvegicus [1]) of less than 10%, an Inhibition (Rattus norvegicus [2]) of less than 10% and an Activity (Rattus norvegicus [3]) of 16%.
In the case of `CC12CC(C(F)(F)F)=NN1C(NC(=O)C(F)(F)F)=N/C2=N\c1ccc(C#N)c(C(F)(F)F)c1` (centres undefined), the Activity (Rattus norvegicus [1]) is reported as 55%, the Inhibition (Rattus norvegicus [2]) is reported as 31% and the Activity (Rattus norvegicus [3]) is reported as 61%.
For `CC12CC(C(F)(F)F)=NN1C(N)=N/C2=N\c1ccc(Cl)c(Cl)c1` (centres undefined), the Activity (Rattus norvegicus [1]) was less than 10%, the Inhibition (Rattus norvegicus [2]) was 31% and the Activity (Rattus norvegicus [3]) was less than 10%.
In the case of `CC12CC(C(F)(F)F)=NN1C(N)=N/C2=N\c1ccc(Br)c(C(F)(F)F)c1` (centres undefined), the Activity (Rattus norvegicus [1]) is reported as less than 10%, the Inhibition (Rattus norvegicus [2]) is reported as less than 10% and the Activity (Rattus norvegicus [3]) is reported as less than 10%.
`CC12CC(C(F)(F)F)=NN1C(N)=N/C2=N\c1ccc([N+](=O)[O-])c(C(F)(F)F)c1` (centres undefined) was tested, and the Activity (Rattus norvegicus [1]) was less than 10%, the Inhibition (Rattus norvegicus [2]) was less than 10% and the Activity (Rattus norvegicus [3]) was less than 10%.
Work on `CC12CC(C(F)(F)F)=NN1C(=N)O/C2=N\c1ccc(C#N)c(C(F)(F)F)c1` (centres undefined) yielded an Activity (Rattus norvegicus [1]) of 55% and an Activity (Rattus norvegicus [3]) of 29%.
`CON/C(=N\c1ccc(C#N)c(C(F)(F)F)c1)C1(C)CC(C(F)(F)F)=NN1` (centres undefined) was tested, and the Activity (Rattus norvegicus [1]) was 14%, the Inhibition (Rattus norvegicus [2]) was less than 10% and the Activity (Rattus norvegicus [3]) was 23%.
For `CC1(/C(=N/c2ccc(C#N)c(C(F)(F)F)c2)NO)CC(C(F)(F)F)=NN1` (centres undefined), the Activity (Rattus norvegicus [1]) was less than 10%, the Inhibition (Rattus norvegicus [2]) was less than 10% and the Activity (Rattus norvegicus [3]) was less than 10%.
With `CC12CC=NN1C(N)=N/C2=N\c1ccc(C#N)c(C(F)(F)F)c1` (centres undefined) the Activity (Rattus norvegicus [1]) was less than 10%, the Inhibition (Rattus norvegicus [2]) was less than 10% and the Activity (Rattus norvegicus [3]) was less than 10%.
`C[C@]12CC(C(F)(F)F)=NN1C(N)=N/C2=N\c1ccc(C#N)c(C(F)(F)F)c1` showed an Inhibition (Rattus norvegicus [2]) of 30%, an ED50 (Rattus norvegicus [4]) of 0.07 mg/day and an Activity (Rattus norvegicus [5]) of 36%. For the same compound, the Activity (Rattus norvegicus [3]) was 91%.
`CCc1c(/N=C2\N=C(N)N3N=C(C(F)(F)F)CC23C)ccc(C#N)c1C(F)(F)F` (centres undefined) showed an Activity (Rattus norvegicus [1]) of less than 10%, an Inhibition (Rattus norvegicus [2]) of less than 10% and an Activity (Rattus norvegicus [3]) of 19%.
In the case of `CC1(/C(=N/c2ccc(C#N)c(C(F)(F)F)c2)N2CCCC2)CC(C(F)(F)F)=NN1` (centres undefined), the Activity (Rattus norvegicus [1]) is reported as less than 10%, the Inhibition (Rattus norvegicus [2]) is reported as less than 10% and the Activity (Rattus norvegicus [3]) is reported as less than 10%.
`C[C@](O)(CS(=O)(=O)c1ccc(F)cc1)C(=O)Nc1ccc(C#N)c(C(F)(F)F)c1` [(R)-BICALUTAMIDE] gave an Inhibition (Rattus norvegicus [2]) of 70%.
For `CCC(=O)O[C@H]1CC[C@H]2[C@@H]3CCC4=CC(=O)CC[C@]4(C)[C@H]3CC[C@]12C` [TESTOSTERONE PROPIONATE], the Activity (Rattus norvegicus [7]) was 100% and the Activity (Rattus norvegicus [8]) was 100%.
